Legend:
J774.A1 = assay: Antiproliferative activity against mouse J774.A1 cells after 72 hrs by MTT conversion assay; assay type: cell-based; conditions: J774.A1, 72 h
Method in brief: (§1)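 Cells (3.4 × 10^4) plated in 96-well plates and left to adhere 2 h at 37 °C, 5% CO2/95% air; medium replaced, 1:4 serial dilutions of compound added, incubated 72 h. Viability by MTT conversion, OD read at 620 nm; % dead cells = 100 − (OD treated/OD control) × 100. 6-mercaptopurine serial dilutions run in some experiments.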

HEK293 = assay: Antiproliferative activity against human HEK293 cells after 72 hrs by MTT conversion assay; assay type: cell-based; conditions: HEK293, 72 h; method in brief: as §1
WEHI-164 = assay: Antiproliferative activity against mouse WEHI164 cells after 72 hrs by MTT conversion assay; assay type: functional, cell-based; conditions: WEHI-164, 72 h; method in brief: as §1

SMILES	IC50 (J774.A1) [µM]	IC50 (HEK293) [µM]	IC50 (WEHI-164) [µM]
C[C@@H]1O[C@@H](O[C@H]2[C@H](O)[C@@H](O)[C@H](OC[C@H]3O[C@@H](OC(=O)[C@]45CCC(C)(C)C[C@H]4C4=CC[C@@H]6[C@@]7(C)CC[C@H](O[C@H]8OC[C@H](O)[C@H](O[C@@H]9O[C@H](CO)[C@@H](O[C@@H]%10O[C@H](CO)[C@@H](O)[C@H](O)[C@H]%10O)[C@H](O)[C@H]9O)[C@H]8O)C(C)(C)[C@@H]7CC[C@@]6(C)[C@]4(C)CC5)[C@H](O)[C@@H](O)[C@@H]3O)O[C@@H]2CO)[C@H](O)[C@H](O)[C@H]1O	3		
CC1(C)CC[C@]2(C(=O)O[C@@H]3O[C@H](CO)[C@@H](O)[C@H](O)[C@H]3O)[C@H](O)C[C@]3(C)C(=CC[C@@H]4[C@@]5(C)CC[C@H](O[C@@H]6O[C@H](C(=O)O)[C@@H](O)[C@H](O)[C@H]6O[C@@H]6O[C@H](CO)[C@@H](O)[C@H](O)[C@H]6O)C(C)(C)[C@@H]5CC[C@]43C)[C@@H]2C1	0.19	0.23	0.34
C[C@@H]1O[C@@H](O[C@H]2[C@H](O)[C@@H](O)[C@H](OC[C@H]3O[C@@H](OC(=O)[C@]45CCC(C)(C)C[C@H]4C4=CC[C@@H]6[C@@]7(C)CC[C@H](O[C@H]8OC[C@H](O)[C@H](O[C@@H]9O[C@H](CO)[C@@H](O)[C@H](O)[C@H]9O)[C@H]8O)C(C)(C)[C@@H]7CC[C@@]6(C)[C@]4(C)CC5)[C@H](O)[C@@H](O)[C@@H]3O)O[C@@H]2CO)[C@H](O)[C@H](O)[C@H]1O	3.6		7
C[C@@H]1O[C@@H](O[C@H]2[C@H](O)[C@@H](O)[C@H](OC[C@H]3O[C@@H](OC(=O)[C@]45CCC(C)(C)C[C@H]4C4=CC[C@@H]6[C@@]7(C)CC[C@H](O[C@@H]8O[C@H](C(=O)O)[C@@H](O)[C@H](O)[C@H]8O[C@@H]8O[C@H](CO)[C@@H](O)[C@H](O)[C@H]8O)C(C)(C)[C@@H]7CC[C@@]6(C)[C@]4(C)CC5)[C@H](O)[C@@H](O)[C@@H]3O)O[C@@H]2CO)[C@H](O)[C@H](O)[C@H]1O	6.9		
C[C@@H]1O[C@@H](O[C@H]2[C@H](O)[C@@H](O)[C@H](OC[C@H]3O[C@@H](OC(=O)[C@]45CCC(C)(C)C[C@H]4C4=CC[C@@H]6[C@@]7(C)CC[C@H](O[C@H]8OC[C@H](O)[C@H](O)[C@H]8O)C(C)(C)[C@@H]7CC[C@@]6(C)[C@]4(C)CC5)[C@H](O)[C@@H](O)[C@@H]3O)O[C@@H]2CO)[C@H](O)[C@H](O)[C@H]1O	2.5		3.4
C[C@@H]1O[C@@H](O[C@H]2[C@H](O)[C@@H](O)[C@H](O[C@@H]3[C@@H](O)[C@H](OC[C@H]4O[C@@H](OC(=O)[C@]56CCC(C)(C)C[C@H]5C5=CC[C@@H]7[C@@]8(C)CC[C@H](O[C@H]9OC[C@H](O)[C@H](O[C@@H]%10O[C@H](CO)[C@@H](O[C@@H]%11O[C@H](CO)[C@@H](O)[C@H](O)[C@H]%11O)[C@H](O)[C@H]%10O)[C@H]9O)C(C)(C)[C@@H]8CC[C@@]7(C)[C@]5(C)C[C@H]6O)[C@H](O)[C@@H](O)[C@@H]4O)O[C@H](CO)[C@H]3O)O[C@@H]2CO)[C@H](O)[C@H](O)[C@H]1O	0.32	1.3	1.7
CC1(C)CC[C@]2(C(=O)O[C@@H]3O[C@H](CO)[C@@H](O)[C@H](O)[C@H]3O)CC[C@]3(C)C(=CC[C@@H]4[C@@]5(C)CC[C@H](O[C@H]6OC[C@H](O)[C@H](O[C@@H]7O[C@H](CO)[C@@H](O)[C@H](O)[C@H]7O)[C@H]6O)C(C)(C)[C@@H]5CC[C@]43C)[C@@H]2C1	3.9		4.6
C[C@@H]1O[C@@H](O[C@H]2[C@H](O)[C@@H](O)[C@H](O[C@@H]3[C@@H](O)[C@H](OC[C@H]4O[C@@H](OC(=O)[C@]56CCC(C)(C)C[C@H]5C5=CC[C@@H]7[C@@]8(C)CC[C@H](O[C@H]9OC[C@H](O)[C@H](O[C@@H]%10O[C@H](CO)[C@@H](O[C@@H]%11O[C@H](CO)[C@@H](O)[C@H](O)[C@H]%11O)[C@H](O)[C@H]%10O)[C@H]9O)C(C)(C)[C@@H]8CC[C@@]7(C)[C@]5(C)CC6)[C@H](O)[C@@H](O)[C@@H]4O)O[C@H](CO)[C@H]3O)O[C@@H]2CO)[C@H](O)[C@H](O)[C@H]1O	9		

From ChEMBL document CHEMBL1157383, “Antiproliferative oleanane saponins from Meryta denhamii” (J Nat Prod, 2008)
